Experimental data reported in ChEMBL document CHEMBL3272032, “Antifolate studies. Activities of 40 potential antimalarial compounds against sensitive and chlorguanide triazine resistant strains of folate-requiring bacteria and Escherichia coli” (J Med Chem, 1977).
Active and inactive are the calls of the source. The calls are words filed in the database; no cut-off is given here.

Assays:
[1] = Antibacterial activity against chlorguanide triazine-resistant Pediococcus cerevisiae ATCC 808 assessed as reduction in growth; assay type: functional
Procedure, shortened: (§1)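 Folate-requiring strains grown in medium with folic acid, 0.002 µg/ml for S. faecium and 0.001 µg/ml for L. casei; P. cerevisiae given folinic acid, 0.001 µg/ml. Resistant substrains came from serial transfer in rising chlorguanide triazine, and the most resistant were used. Compounds tested up to 1000 µg/ml, or 100 µg/ml when supply was limited. Growth read as Klett turbidity; IC50 is the µM concentration giving 50% growth inhibition.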

Lacticaseibacillus casei [2] = test: Antibacterial activity against chlorguanide triazine-resistant Lactobacillus casei ATCC 7469 assessed as reduction in growth; assay type: functional, organism-based; procedure, shortened: as §1
Pediococcus [3] = test: Antibacterial activity against sensitive Pediococcus cerevisiae ATCC 808 assessed as reduction in growth in presence of 0.001 ug/ml folinic acid; assay type: functional
Procedure, shortened: (§2)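 P. cerevisiae grown with folinic acid at 0.001 μg/ml in the earlier-described medium. Turbidity read on a Klett-Summerson colorimeter. IC50 is the micromolar concentration reducing growth to 50% of control. Top concentration was 1000 μg/ml, or 100 μg/ml when supply was limited.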

Enterococcus faecium [4] = test: Antibacterial activity against chlorguanide triazine-resistant Streptococcus faecium ATCC 8043 assessed as reduction in growth; assay type: functional, organism-based; procedure, shortened: as §1
Lacticaseibacillus casei [5] = test: Antibacterial activity against sensitive Lactobacillus casei ATCC 7469 assessed as reduction in growth in presence of 0.001 ug/ml folic acid; assay type: functional, organism-based
Procedure, shortened: (§3)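 Folate-requiring strains in the medium of the earlier assay method. Folic acid was 0.002 μg/ml for S. faecium and 0.001 μg/ml for L. casei. Turbidity read on a Klett-Summerson colorimeter. IC50 is the micromolar concentration reducing growth to 50% of control. Top concentration was 1000 μg/ml, or 100 μg/ml if supply was limited.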

Lacticaseibacillus casei [6] = test: Antibacterial activity against sensitive Lactobacillus casei ATCC 7469 assessed as reduction; assay type: functional, organism-based; procedure, shortened: as §1
Escherichia coli [7] = test: Antibacterial activity against sensitive Escherichia coli ATCC 10536 assessed as reduction in growth; assay type: functional, organism-based
Procedure, shortened: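 Growth inhibition in Sahyun et al. medium plus 0.6% acid-hydrolyzed casein. Growth read as turbidity on a Klett-Summerson photoelectric colorimeter. IC50 is the micromolar concentration giving 50% growth inhibition. Top concentration was 1000 μg/ml, or 100 μg/ml when compound was limited.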

Enterococcus faecium [8] = test: Antibacterial activity against sensitive Streptococcus faecium ATCC 8043 assessed as reduction in growth; assay type: functional, organism-based; procedure, shortened: as §1
Lacticaseibacillus casei [9] = test: Fold increase in resistance, ratio of IC50 for chlorguanide triazine-resistant Lactobacillus casei ATCC 7469 to IC50 for sensitive Lactobacillus casei ATCC 7469; assay type: functional
Procedure, shortened: (§4)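 Resistant substrains were made by serial transfer in rising concentrations of cycloguanil, and the most resistant isolate of each organism was used. Both strains were assayed turbidimetrically under identical conditions. FIR = IC50 of the resistant strain divided by IC50 of the sensitive parent.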

Enterococcus faecium [10] = test: Fold increase in resistance, ratio of IC50 for chlorguanide triazine-resistant Streptococcus faecium ATCC 8043 to IC50 for sensitive Streptococcus faecium ATCC 8043; assay type: functional
Procedure, shortened: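 Resistant S. faecium substrain raised by serial transfer in increasing chlorguanide triazine. IC50 (µM, 50% growth inhibition by turbidity) was found for resistant and parent strains in folic acid (0.002 µg/ml) medium. Fold increase taken as IC50 resistant / IC50 sensitive.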

Pediococcus [11] = test: Antibacterial activity against chlorguanide triazine-resistant Pediococcus cerevisiae ATCC 808 assessed as reduction in growth in presence of 0.001 ug/ml folinic acid; assay type: functional; procedure, shortened: as §1
Enterococcus faecium [12] = test: Antibacterial activity against sensitive Streptococcus faecium ATCC 8043 assessed as reduction in growth in presence of 0.002 ug/ml folic acid; assay type: functional, organism-based; procedure, shortened: as §3
Pediococcus [13] = test: Fold increase in resistance, ratio of IC50 for chlorguanide triazine-resistant Pediococcus cerevisiae ATCC 808 to IC50 for sensitive Pediococcus cerevisiae ATCC 808; assay type: functional; procedure, shortened: as §4
Escherichia coli [14] = test: Antibacterial activity against sensitive Escherichia coli ATCC 10536 assessed as reduction in growth in presence of p-aminobenzoic acid; assay type: functional, organism-based
Procedure, shortened: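 Reversal test. Drug inhibition was challenged with PABA in Sahyun et al. medium plus 0.6% acid-hydrolyzed casein. Growth read as turbidity on a Klett-Summerson colorimeter. Scored as reversal or nonreversal of the drug inhibition.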

[15] = Antibacterial activity against sensitive Pediococcus cerevisiae ATCC 808 assessed as reduction; assay type: functional; procedure, shortened: as §2
Plasmodium berghei [16] = test: Antimalarial activity against Plasmodium berghei infected in sc dosed mouse assessed as dose required to survivors for period of 60 days; assay type: functional
Procedure, shortened: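 Mice infected with a blood-induced P. berghei inoculum were given one subcutaneous dose in peanut oil. Survivors at 60 days counted as cured. The minimum curative dose is the lowest dose that cured any mouse.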

Enterococcus faecium [17] = test: Antibacterial activity against chlorguanide triazine-resistant Streptococcus faecium ATCC 8043 assessed as reduction in growth in presence of 0.002 ug/ml folic acid; assay type: functional, organism-based; procedure, shortened: as §1
Plasmodium berghei [18] = test: Antimalarial activity against Plasmodium berghei infected in sc dosed mouse assessed as active dose required to increase of 100% in mean survival time; assay type: functional; conditions: read-out: MED
Procedure, shortened: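 Mice received a standard blood-induced P. berghei inoculum and were then treated with one subcutaneous dose of compound suspended in peanut oil. The minimum active dose is the lowest dose that raised mean survival time by 100%.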

Lacticaseibacillus casei [19] = test: Antibacterial activity against chlorguanide triazine-resistant Lactobacillus casei ATCC 7469 assessed as reduction in growth in presence of 0.001 ug/ml folic acid; assay type: functional, organism-based; procedure, shortened: as §1

Clc1ccc(Nc2nc(NCCCN3CCCC3)c3ccccc3n2)cc1Cl
IC50 [1]: 7.9 µM
IC50 (Lacticaseibacillus casei [2]): 5.7 µM
inhibition (Pediococcus [3]): Active
IC50 (Enterococcus faecium [4]): 22 µM
inhibition (Lacticaseibacillus casei [5]): Active
IC50 (Lacticaseibacillus casei [6]): 10 µM
IC50 (Escherichia coli [7]): 10 µM
IC50 (Enterococcus faecium [8]): 32 µM
Ratio IC50 (Lacticaseibacillus casei [9]): 0.6
Ratio IC50 (Enterococcus faecium [10]): 0.7
inhibition (Pediococcus [11]): Active
inhibition (Enterococcus faecium [12]): Active
Ratio IC50 (Pediococcus [13]): 2
inhibition (Escherichia coli [14]): Active
IC50 [15]: 3.5 µM

Cc1nc(C)c(Cl)c(O)c1Cl [CLOPIDOL]
IC50 [1]: 1000 µM
MCD (Plasmodium berghei [16]): >640 mg/kg
IC50 (Lacticaseibacillus casei [2]): 885 µM
inhibition (Pediococcus [3]): Active
IC50 (Enterococcus faecium [4]): 2200 µM
inhibition (Lacticaseibacillus casei [5]): Active
IC50 (Lacticaseibacillus casei [6]): 1700 µM
IC50 (Escherichia coli [7]): > 5200 µM
IC50 (Enterococcus faecium [8]): 3700 µM
Ratio IC50 (Lacticaseibacillus casei [9]): 0.52
Ratio IC50 (Enterococcus faecium [10]): 0.6
inhibition (Enterococcus faecium [17]): Active
inhibition (Pediococcus [11]): Active
inhibition (Enterococcus faecium [12]): Active
Ratio IC50 (Pediococcus [13]): 1
IC50 [15]: 833 µM
minimal effective dose (Plasmodium berghei [18]): 160 mg/kg

CC(CNc1nc(Nc2ccc(Cl)c(Cl)c2)nc(C(Cl)(Cl)Cl)n1)N(C)C (stereo not drawn)
IC50 [1]: 7.5 µM
MCD (Plasmodium berghei [16]): 160 mg/kg
IC50 (Lacticaseibacillus casei [2]): 4.9 µM
inhibition (Pediococcus [3]): Active
inhibition (Lacticaseibacillus casei [19]): Active
IC50 (Enterococcus faecium [4]): 14.6 µM
inhibition (Lacticaseibacillus casei [5]): Active
IC50 (Lacticaseibacillus casei [6]): 5.7 µM
IC50 (Enterococcus faecium [8]): 14.2 µM
Ratio IC50 (Lacticaseibacillus casei [9]): 0.9
Ratio IC50 (Enterococcus faecium [10]): 1
inhibition (Enterococcus faecium [17]): Active
inhibition (Pediococcus [11]): Active
inhibition (Enterococcus faecium [12]): Active
Ratio IC50 (Pediococcus [13]): 1
IC50 [15]: 5.9 µM
minimal effective dose (Plasmodium berghei [18]): 80 mg/kg

Nc1nc(=O)c2c([nH]1)NCC(CCNc1ccc(C(=O)[O-])cc1)N2.[Na+] (stereo not drawn)
MCD (Plasmodium berghei [16]): >640 mg/kg
IC50 (Lacticaseibacillus casei [2]): 0.2 µM
inhibition (Lacticaseibacillus casei [19]): inactive
IC50 (Enterococcus faecium [4]): 7.2 µM
inhibition (Lacticaseibacillus casei [5]): inactive
IC50 (Lacticaseibacillus casei [6]): 6 µM
IC50 (Enterococcus faecium [8]): 0.009 µM
Ratio IC50 (Lacticaseibacillus casei [9]): 0.03
Ratio IC50 (Enterococcus faecium [10]): 800
inhibition (Enterococcus faecium [17]): inactive
inhibition (Enterococcus faecium [12]): inactive
IC50 [15]: > 2900 µM
minimal effective dose (Plasmodium berghei [18]): > 640 mg/kg

C/C(=C\C(=N\NC(=N)N)c1ccccc1)c1ccccc1
IC50 [1]: 13 µM
MCD (Plasmodium berghei [16]): >640 mg/kg
IC50 (Lacticaseibacillus casei [2]): 41 µM
inhibition (Pediococcus [3]): Active
inhibition (Lacticaseibacillus casei [19]): Active
IC50 (Enterococcus faecium [4]): 60 µM
inhibition (Lacticaseibacillus casei [5]): Active
IC50 (Lacticaseibacillus casei [6]): 48 µM
IC50 (Escherichia coli [7]): 51 µM
IC50 (Enterococcus faecium [8]): 11 µM
Ratio IC50 (Lacticaseibacillus casei [9]): 1
Ratio IC50 (Enterococcus faecium [10]): 6
inhibition (Pediococcus [11]): Active
inhibition (Enterococcus faecium [12]): inactive
Ratio IC50 (Pediococcus [13]): 0.5
inhibition (Escherichia coli [14]): Active
IC50 [15]: 25 µM
minimal effective dose (Plasmodium berghei [18]): 160 mg/kg

C=C[C@H]1CN2CC[C@H]1C[C@H]2[C@H](O)c1ccnc2ccc(OC)cc12 [QUININE]
IC50 [1]: 850 µM
MCD (Plasmodium berghei [16]): >640 mg/kg
IC50 (Lacticaseibacillus casei [2]): 1200 µM
inhibition (Pediococcus [3]): Active
IC50 (Enterococcus faecium [4]): > 2500 µM
inhibition (Lacticaseibacillus casei [5]): Active
IC50 (Lacticaseibacillus casei [6]): 980 µM
IC50 (Escherichia coli [7]): 1300 µM
IC50 (Enterococcus faecium [8]): > 2500 µM
Ratio IC50 (Lacticaseibacillus casei [9]): 1
inhibition (Pediococcus [11]): Active
Ratio IC50 (Pediococcus [13]): 1
IC50 [15]: 780 µM
minimal effective dose (Plasmodium berghei [18]): 640 mg/kg

Nc1nc(N)c2c(ccc3cc(Br)ccc32)n1
IC50 [1]: 0.3 µM
MCD (Plasmodium berghei [16]): >640 mg/kg
IC50 (Lacticaseibacillus casei [2]): 0.06 µM
inhibition (Pediococcus [3]): inactive
inhibition (Lacticaseibacillus casei [19]): inactive
IC50 (Enterococcus faecium [4]): 0.7 µM
inhibition (Lacticaseibacillus casei [5]): inactive
IC50 (Lacticaseibacillus casei [6]): 1 µM
IC50 (Escherichia coli [7]): 4.8 µM
IC50 (Enterococcus faecium [8]): 0.006 µM
Ratio IC50 (Lacticaseibacillus casei [9]): 0.06
Ratio IC50 (Enterococcus faecium [10]): 117
inhibition (Enterococcus faecium [17]): inactive
inhibition (Enterococcus faecium [12]): inactive
Ratio IC50 (Pediococcus [13]): 7.5
inhibition (Escherichia coli [14]): Active
IC50 [15]: 0.04 µM
minimal effective dose (Plasmodium berghei [18]): 640 mg/kg

CCc1ccc(N2C(N)=NC(N)=NC2(C)C)cc1
IC50 [1]: > 355 µM
MCD (Plasmodium berghei [16]): >640 mg/kg
IC50 (Lacticaseibacillus casei [2]): 291 µM
inhibition (Pediococcus [3]): inactive
inhibition (Lacticaseibacillus casei [19]): inactive
IC50 (Enterococcus faecium [4]): > 350 µM
inhibition (Lacticaseibacillus casei [5]): inactive
IC50 (Lacticaseibacillus casei [6]): 27.3 µM
IC50 (Escherichia coli [7]): 1900 µM
IC50 (Enterococcus faecium [8]): 0.036 µM
Ratio IC50 (Lacticaseibacillus casei [9]): 11
Ratio IC50 (Enterococcus faecium [10]): >9700
inhibition (Enterococcus faecium [12]): inactive
Ratio IC50 (Pediococcus [13]): >8
inhibition (Escherichia coli [14]): Active
IC50 [15]: 42.6 µM
minimal effective dose (Plasmodium berghei [18]): 320 mg/kg

O=C(NO)c1ccc(C(=O)NO)cc1
MCD (Plasmodium berghei [16]): 640 mg/kg
IC50 (Lacticaseibacillus casei [2]): 3000 µM
inhibition (Lacticaseibacillus casei [19]): Active
IC50 (Enterococcus faecium [4]): > 5000 µM
inhibition (Lacticaseibacillus casei [5]): Active
IC50 (Lacticaseibacillus casei [6]): 2600 µM
IC50 (Escherichia coli [7]): > 5000 µM
IC50 (Enterococcus faecium [8]): 1700 µM
Ratio IC50 (Lacticaseibacillus casei [9]): 1
Ratio IC50 (Enterococcus faecium [10]): 3
inhibition (Enterococcus faecium [17]): Active
inhibition (Enterococcus faecium [12]): Active
IC50 [15]: > 5000 µM
minimal effective dose (Plasmodium berghei [18]): 320 mg/kg
